# According to ChEMBL document CHEMBL1121475, “Inhibitors of indoleethylamine N-methyltransferase. Derivatives of 3-methyl-2-thiazolidinimine. In vitro, in vivo, and metabolic studies” (J Med Chem, 1980):
# How the values were obtained:
# Oryctolagus cuniculus [1] = assay: Evaluation of formation of 3-Methyl-thiazolidin-2-ylideneamine from the radiolabeled compound, orally administered, from rabbit 2 urine was analyzed at 0-2 hr by Gas-liquid chromatographic analysis; format: ADME, organism-based; conditions: in vivo, po, in the assay text read “0-4 hr” for “0-2 hr”
# Method in brief: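 Rabbit 2 was gavaged twice with [14C]-labelled parent amide, 100 mg/kg each dose (204.6 dpm/μg), 2 h apart, and killed 2 h after the second dose. Urine (0-4 h), blood, liver, lung and kidney were taken. The metabolite was measured by GLC of trimethylsilyl derivatives (3% OV-210, 95 °C, internal standard 3-ethyl-2-thiazolidinimine). Values are % of radioactivity as metabolite, mean of two determinations.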
# Oryctolagus cuniculus [2] = assay: Evaluation of formation of 3-Methyl-thiazolidin-2-ylideneamine from the radiolabeled compound, orally administered, from rabbit 1,2 liver was analyzed by Gas-liquid chromatographic analysis; format: ADME, organism-based; conditions: in vivo, po
# Method in brief: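 Rabbit 1 was given [14C]-labelled parent amide, 100 mg/kg (204.6 dpm/μg), orally by gavage and killed 2 h later. Urine (0-2 h), blood, liver, lung and kidney were collected. Samples were extracted, trimethylsilylated with BSA/pyridine at 70 °C for 12-16 h, and run by GLC on 3% OV-210 at 95 °C against the internal standard 3-ethyl-2-thiazolidinimine. Output is % of radioactivity present as the metabolite, mean of two determinations.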
smiles,measurement,setting,value
CN1CCS/C1=N\C(=O)CCC(=O)/N=C1/SCCN1C,Radioactivity,Oryctolagus cuniculus [1],44.7%
same,Radioactivity,Oryctolagus cuniculus [2],37.9%
